The results in this text go back to ChEMBL document CHEMBL5030534, “Discovery of Novel Anti-Breast-Cancer Inhibitors by Synergistically Antagonizing Microtubule Polymerization and Aryl Hydrocarbon Receptor Expression” (J Med Chem, 2021).

The source made the active and inactive calls. No cut-off for these calls is given here.

Broadly, the IC50 is the concentration needed to halve the response being measured.

Data set [1] has as its system MCF7. Kind of data set: Antiproliferative activity against human MCF7 cells assessed as reduction in cell viability incubated for 48 hrs by MTT assay. It is filed as functional, cell-based. The conditions noted are these: MCF7, 48 h. Summed up:
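Cells seeded at 5 × 10³ per well, incubated overnight, then exposed to a range of compound concentrations for 48 h. MTT added for 4 h, medium replaced with DMSO, absorbance read at 570 nm. MCF-7, L-O2 grown in DMEM; MCF-10A, MCF-7/ADR in RPMI 1640. Three independent runs.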
(In general: Tetrazolium dyes change colour on reduction, which living cells bring about.)

For data set [2], the system named is MCF7. Put plainly: Induction of apoptosis in human MCF7 cells assessed as late apoptotic cells at 1 nM measured after 24 hrs by Annexin V-FITC and PI staining based flow cytometry assay (reference value: 2.06%). It is filed as functional. (In flow cytometry, cells or beads pass a laser one at a time.)
Data set [3] deals with MCF7. Kind of data set: Induction of apoptosis in human MCF7 cells assessed as viable cells at 2 nM measured after 24 hrs by Annexin V-FITC and PI staining based flow cytometry assay (reference value: 96.8%). It is filed as functional. To be noted: read-out: Activity.
Data set [4] can be described thus: Toxicity in BALB/c nude mouse xenografted with human MCF7 cells assessed as effect on lung at 0.5 to 1 mg/kg, iv administered every 2 days for 21 days by H and E staining based assay. It is filed as organism-based. To be noted: in vivo, 504 h, dose 0.5-1 mg/kg, time 21 day. Summed up:
(§1)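 Nude mice given 6 × 10⁶ MCF-7 cells subcutaneously on right flank; after 7 days randomized, eight per group. iv dosing every 2 days at 0.5 or 1 mg/kg; vehicle 10% DMSO/5% Tween 80/85% saline; paclitaxel 10 mg/kg and CA-4 20 mg/kg references. Body weight every 2 days; killed after 21 days; organs fixed, paraffin-sectioned, H&E stained.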
(A xenograft is tissue or cells of one species grown in another, often human tumour cells in immunodeficient mice.)

Data set [5] in a line: Toxicity in BALB/c nude mouse xenografted with human MCF7 cells assessed as effect on kidney at 0.5 to 1 mg/kg, iv administered every 2 days for 21 days by H and E staining based assay. It is filed as organism-based. The conditions noted are these: in vivo, 504 h, dose 0.5-1 mg/kg, time 21 day. Summed up:
as §1

In data set [6] the test system is MCF7. Put plainly: Antitumor activity against human MCF7 cells xenografted in BALB/c nude mouse assessed as increase in apoptotic cells at 1 mg/kg, iv administered every 2 days for 21 days by TUNEL staining based assay. The conditions noted are these: time 21.0 day. The format is functional, organism-based. Summed up:
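Same subcutaneous MCF-7 nude-mouse xenografts dosed iv every 2 days for 21 days. Tumors then fixed, paraffin-embedded and sectioned. Apoptotic cells detected by TUNEL fluorescent staining with DNA counterstain; microvessel density measured by anti-CD31 immunohistochemistry.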

As to `Cc1nc(N(C)c2ccc3c(c2)cc(C)n3C)c2ccccc2n1`, the 50% inhibitory concentration (IC50) in data set [1] came to 0.9 nM. The Activity in data set [2] is 28.6%; in data set [4], “Non-Toxic”; in data set [5], “Non-Toxic”. Also, the viability at 0.002 µM in data set [3] was 38.3%. The outcome in data set [6] was Active.
